Results taken from ChEMBL document CHEMBL4706742, “Induction of Apoptosis in Cancer Cells by Glutathione Transferase Inhibitor Mediated Hydrophobic Tagging Molecules” (2021).
The source made the active and inactive calls. The calls are words filed in the database; no cut-off is given here.

How the values were obtained:
HeLa [1] = assay: Induction of reactive oxygen species generation in human HeLa cells at 80 uM measured after 3 hrs by DCFH-DA staining based fluorescence laser confocal microscopic analysis; type: functional, cell-based
Method in brief: (§1)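 HeLa cells loaded with DCFH-DA fluorescent ROS probe after treatment at the indicated concentrations. Fluorescence read at Ex/Em 488/525 by laser confocal microscopy. Rosup 50 μg/mL served as positive control.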

HeLa [2] = assay: Induction of apoptosis in human HeLa cells assessed as viable cells at 80 uM measured after 3 hrs by Annexin V-FITC/propidium iodide staining based flow cytometry (reference value: 91.43%); type: functional; details: read-out: Activity
HeLa [3] = assay: Induction of apoptosis in human HeLa cells assessed as early apoptotic cells at 80 uM measured after 3 hrs by Annexin V-FITC/propidium iodide staining based flow cytometry (reference value: 4.37%); type: functional
HeLa [4] = assay: Induction of apoptosis in human HeLa cells assessed as late apoptotic cells at 80 uM measured after 3 hrs by Annexin V-FITC/propidium iodide staining based flow cytometry (reference value: 3.59%); type: functional
HeLa [5] = assay: Induction of apoptosis in human HeLa cells assessed as necrotic cells at 80 uM measured after 3 hrs by Annexin V-FITC/propidium iodide staining based flow cytometry (reference value: 0.61%); type: functional
[6] = target: Glutathione S-transferase P (Homo sapiens) (UniProt P09211); assay: Induction of GSTP1 degradation in human HeLa cells at 80 uM measured after 3 hrs by Western blot analysis; type: cell-based
Glutathione S-transferase P (Homo sapiens), sequence (P09211 2-210 limits assumed): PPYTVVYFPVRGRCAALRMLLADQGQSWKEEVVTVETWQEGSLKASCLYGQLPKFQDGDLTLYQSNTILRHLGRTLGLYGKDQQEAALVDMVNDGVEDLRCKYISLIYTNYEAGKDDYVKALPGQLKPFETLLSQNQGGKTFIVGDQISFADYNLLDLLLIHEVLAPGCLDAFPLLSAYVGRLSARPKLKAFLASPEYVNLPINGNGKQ
Method in brief: (§2)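 GSTP protein in whole-cell lysates, detected by Western blot with specific antibodies after 3 h compound exposure. HeLa (high GSTP expression) treated at 40 or 80 μM or over a dose range; A549 and HT1080 cells (high or medium GSTP) also tested. Blots representative of three independent experiments.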

[7] = target: Glutathione S-transferase P (Homo sapiens) (UniProt P09211); assay: Inhibition of recombinant human N-terminal His-tagged GSTP1 (1 to 210 residues) expressed in Escherichia coli at 100 uM using reduced GSH as substrate measured after 0.5 hrs by CDNB assay
Method in brief: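 GSTP catalytic activity followed via GSH–CDNB conjugation, read as absorbance at 340 nm specific to the conjugate. Compounds tested up to 100 μM.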

[8] = target: Glutathione S-transferase P (Homo sapiens) (UniProt P09211); assay: Induction of GSTP1 degradation in human HeLa cells at 40 to 80 uM measured after 3 hrs by Western blot analysis; type: cell-based; details: dose 40-80 µM; method in brief: as §2
[9] = target: Glutathione S-transferase P (Homo sapiens) (UniProt P09211); assay: Induction of GSTP1 degradation in human HeLa cells at 40 uM measured after 3 hrs by Western blot analysis relative to control; type: cell-based; method in brief: as §2
[10] = target: Glutathione S-transferase P (Homo sapiens) (UniProt P09211); assay: Induction of GSTP1 degradation in human HeLa cells measured after 3 hrs by Western blot analysis; type: cell-based; method in brief: as §2
[11] = target: Glutathione S-transferase P (Homo sapiens) (UniProt P09211); assay: Induction of GSTP1 degradation in human HeLa cells measured after 3 hrs in presence of protein synthesis inhibitor cycloheximide by Western blot analysis; type: cell-based
Method in brief: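 HeLa cells pretreated with cycloheximide, then exposed to compound over a dose range for 3 h. GSTP in total lysates read by Western blot with specific antibodies. Blots representative of three independent experiments.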

[12] = target: Glutathione S-transferase P (Homo sapiens) (UniProt P09211); assay: Induction of GSTP1 degradation in human A549 cells at 5 to 80 uM measured after 3 hrs by Western blot analysis; type: cell-based; details: dose 5-80 µM; method in brief: as §2
[13] = target: Glutathione S-transferase P (Homo sapiens) (UniProt P09211); assay: Induction of GSTP1 degradation in human HT-1080 cells at 5 to 80 uM measured after 3 hrs by Western blot analysis; type: cell-based; details: dose 5-80 µM; method in brief: as §2
[14] = target: Glutathione S-transferase P (Homo sapiens) (UniProt P09211); assay: Induction of GSTP1 degradation in human HeLa cells at 80 uM measured after 3 hrs in presence of 20S proteasome inhibitor bortezomib by Western blot analysis; type: cell-based
Method in brief: (§3)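 HeLa cells cotreated with test compound plus bortezomib (20S proteasome inhibitor), PYR-41 (E1 ubiquitin-activating enzyme inhibitor) or bafilomycin A1 (V-ATPase inhibitor, blocks autophagosome–lysosome fusion). GSTP in total cell lysates then detected by Western blot with specific antibodies. Representative of three independent experiments.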

[15] = target: Glutathione S-transferase P (Homo sapiens) (UniProt P09211); assay: Induction of GSTP1 degradation in human HeLa cells at 80 uM measured after 3 hrs in presence of ubiquitin activating enzyme E1 inhibitor PYR-41 by Western blot analysis; type: cell-based; method in brief: as §3
[16] = target: Glutathione S-transferase P (Homo sapiens) (UniProt P09211); assay: Induction of GSTP1 degradation in human HeLa cells at 80 uM measured after 3 hrs in presence of vacuolar type H (+)-ATPase inhibitor bafilomycin A1 by Western blot analysis; type: cell-based; method in brief: as §3
[17] = target: Glutathione S-transferase P (Homo sapiens) (UniProt P09211); assay: Induction of GSTP1 degradation in human HeLa cells assessed as increase in JNK phosphorylation at 5 to 80 uM measured after 3 hrs by Western blot analysis; type: cell-based; details: dose 5-80 µM
Method in brief: (§4)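 HeLa cells exposed to compound for 3 h. Total cell lysates probed by Western blot with specific antibodies for phospho-JNK, phospho-c-Jun and total JNK. Total JNK bands quantified by densitometry. Representative of three independent experiments.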

[18] = target: Glutathione S-transferase P (Homo sapiens) (UniProt P09211); assay: Induction of GSTP1 degradation in human HeLa cells assessed as increase in c-Jun phosphorylation at 5 to 80 uM measured after 3 hrs by Western blot analysis; type: cell-based; details: dose 5-80 µM; method in brief: as §4
[19] = target: Glutathione S-transferase P (Homo sapiens) (UniProt P09211); assay: Induction of GSTP1 degradation in human HeLa cells assessed as reduction in total JNK expression at 20 to 80 uM measured after 3 hrs by Western blot analysis; type: cell-based; details: dose 20-80 µM; method in brief: as §4
HeLa [20] = assay: Induction of reactive oxygen species generation in human HeLa cells measured after 3 hrs by DCFH-DA staining based fluorescence laser confocal microscopic analysis; type: functional, cell-based; details: dose 5-80 µM; method in brief: as §1
HeLa [21] = assay: Induction of apoptosis in human HeLa cells measured after 3 hrs by Annexin V-FITC/propidium iodide staining based flow cytometry; type: functional, cell-based
HeLa [22] = assay: Induction of apoptosis in human HeLa cells assessed as viable cells at 10 uM measured after 3 hrs by Annexin V-FITC/propidium iodide staining based flow cytometry (reference value: 91.43%); type: functional; details: read-out: Activity
HeLa [23] = assay: Induction of apoptosis in human HeLa cells assessed as early apoptotic cells at 10 uM measured after 3 hrs by Annexin V-FITC/propidium iodide staining based flow cytometry (reference value: 4.37%); type: functional
HeLa [24] = assay: Induction of apoptosis in human HeLa cells assessed as late apoptotic cells at 10 uM measured after 3 hrs by Annexin V-FITC/propidium iodide staining based flow cytometry (reference value: 3.59%); type: functional
HeLa [25] = assay: Induction of apoptosis in human HeLa cells assessed as necrotic cells at 10 uM measured after 3 hrs by Annexin V-FITC/propidium iodide staining based flow cytometry (reference value: 0.61%); type: functional
HeLa [26] = assay: Induction of apoptosis in human HeLa cells assessed as viable cells at 20 uM measured after 3 hrs by Annexin V-FITC/propidium iodide staining based flow cytometry (reference value: 91.43%); type: functional; details: read-out: Activity
HeLa [27] = assay: Induction of apoptosis in human HeLa cells assessed as early apoptotic cells at 20 uM measured after 3 hrs by Annexin V-FITC/propidium iodide staining based flow cytometry (reference value: 4.37%); type: functional
HeLa [28] = assay: Induction of apoptosis in human HeLa cells assessed as late apoptotic cells at 20 uM measured after 3 hrs by Annexin V-FITC/propidium iodide staining based flow cytometry (reference value: 3.59%); type: functional
HeLa [29] = assay: Induction of apoptosis in human HeLa cells assessed as necrotic cells at 20 uM measured after 3 hrs by Annexin V-FITC/propidium iodide staining based flow cytometry (reference value: 0.61%); type: functional
HeLa [30] = assay: Induction of apoptosis in human HeLa cells assessed as viable cells at 40 uM measured after 3 hrs by Annexin V-FITC/propidium iodide staining based flow cytometry (reference value: 91.43%); type: functional; details: read-out: Activity
HeLa [31] = assay: Induction of apoptosis in human HeLa cells assessed as early apoptotic cells at 40 uM measured after 3 hrs by Annexin V-FITC/propidium iodide staining based flow cytometry (reference value: 4.37%); type: functional
HeLa [32] = assay: Induction of apoptosis in human HeLa cells assessed as late apoptotic cells at 40 uM measured after 3 hrs by Annexin V-FITC/propidium iodide staining based flow cytometry (reference value: 3.59%); type: functional
HeLa [33] = assay: Induction of apoptosis in human HeLa cells assessed as necrotic cells at 40 uM measured after 3 hrs by Annexin V-FITC/propidium iodide staining based flow cytometry (reference value: 0.61%); type: functional

Q: Which Activity (HeLa [1]) does the source give for `C=C(CC)C(=O)c1ccc(OCC(=O)O)c(Cl)c1Cl` [ETHACRYNIC ACID] here?
A: The Activity was “inactive”.

Q: And the viability at 80 µM (HeLa [2])?
A: The viability at 80 µM was 84.3%.

Q: And the Activity (HeLa [3])?
A: The Activity was 3.67%.

Q: What about the Activity (HeLa [4]) of the same molecule?
A: Its Activity is 10.3%.

Q: What about the Activity (HeLa [5]) of the same molecule?
A: The Activity was 1.72%.

Q: `C=C(CC)C(=O)c1ccc(OCC(=O)NCCCCCCNC(=O)OC(C)(C)C)c(Cl)c1Cl` was tested. Which Activity [6] did it give?
A: Its Activity is “Active”.

Q: How did the inhibition [7] turn out when `C=C(CC)C(=O)c1ccc(OCC(=O)NC23CC4CC(CC(C4)C2)C3)c(Cl)c1Cl` was run?
A: The inhibition was “Active”.

Q: What about the Activity [8] of the same molecule?
A: Its Activity is “Active”.

Q: What does the source list for `C=C(CC)C(=O)c1ccc(OCC(=O)NCCCCNC(=O)CC23CC4CC(CC(C4)C2)C3)c(Cl)c1Cl`?
A: inhibition [7]: Active; Activity [8]: Active; Activity [9]: 80%; Activity [10]: Dose-dependent effect; Activity [11]: Dose-dependent effect; Activity [12]: Active; Activity [13]: Active; Activity [14]: inactive; Activity [15]: inactive; Activity [16]: inactive; Activity [17]: Active; Activity [18]: Active; Activity [19]: Active; Activity (HeLa [20]): Dose-dependent effect; Activity (HeLa [21]): Dose-dependent effect; viability at 10 µM (HeLa [22]): 92.5%; Activity (HeLa [23]): 3.28%; Activity (HeLa [24]): 3.7%; Activity (HeLa [25]): 0.49%; viability at 20 µM (HeLa [26]): 57%; Activity (HeLa [27]): 15.48%; Activity (HeLa [28]): 26.61%; Activity (HeLa [29]): 0.93%; viability at 40 µM (HeLa [30]): 45%; Activity (HeLa [31]): 19.7%; Activity (HeLa [32]): 34.59%; Activity (HeLa [33]): 0.75%; viability at 80 µM (HeLa [2]): 20.5%; Activity (HeLa [3]): 18.03%; Activity (HeLa [4]): 61.27%; Activity (HeLa [5]): 0.23%

Q: Which inhibition [7] does the source give for `C=C(CC)C(=O)c1ccc(OCC(=O)NCCNC(=O)CC23CC4CC(CC(C4)C2)C3)c(Cl)c1Cl` here?
A: The inhibition was “Active”.

Q: What about the Activity [8] of the same molecule?
A: Its Activity is “Active”.
